In ChEMBL document CHEMBL1152819, “Evaluation of hexadecyloxypropyl-9-R-[2-(Phosphonomethoxy)propyl]- adenine, CMX157, as a potential treatment for human immunodeficiency virus type 1 and hepatitis B virus infections” (Antimicrob Agents Chemother, 2007):
pEC50: −log10 of the molar value.

How the values were obtained:
[1] = Selectivity index, ratio of CC50 for human PBMC to EC50 for HIV1 clade B HT/92/599 isolate
How it was run: (§1)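 Fresh human PBMCs, seronegative for HIV and HBV, infected with HIV-1 clade B HT/92/599. Antiviral read-out by reverse transcriptase reduction; cytotoxicity by XTT staining. EC50, CC50 and CC50/EC50 taken from data plots, given as mean ± standard deviation of triplicate determinations.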

Rattus norvegicus [2] = assay: AUC (0 to infinity) in Sprague-Dawley rat assessed as tenofovir level at 30 mg/kg, po administered daily for 7 days measured on day 1; format: ADME, organism-based, Plasma; set-up: time infinity, dose 30 mg/kg, route oral; conditions: in vivo, 168 h
How it was run: (§2)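 Sprague-Dawley rats (3/sex/group), about 8 to 12 weeks old and not fasted, got vehicle or 10, 30 or 100 mg/kg/day orally once daily for 7 days. Blood was drawn at 0.5, 1, 2, 4, 12 and 24 h after dosing on days 1 and 7 (1 rat/sex/time point). Plasma was deproteinized, then HPLC-MS/MS (LOQ 1 ng/ml, values below set to zero). Noncompartmental analysis, AUC by linear-log trapezoidal rule.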

Rattus norvegicus [3] = assay: Tmax in Sprague-Dawley rat assessed as tenofovir level at 100 mg/kg, po administered daily for 7 days measured on day 7; format: ADME, organism-based; set-up: dose 100 mg/kg, route oral; conditions: in vivo, 168 h
How it was run: (§3)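 Oral once daily for 7 days, vehicle or 10, 30 or 100 mg/kg/day, Sprague-Dawley rats 8-12 weeks old, not fasted. Plasma sampled 0.5, 1, 2, 4, 12, 24 h after dosing on days 1 and 7 (1 rat/sex/time point). CMX157 and tenofovir measured by HPLC-MS/MS, LOQ 1 ng/ml (values below set to zero). Noncompartmental analysis; Cmax/Tmax by direct observation, AUC by linear-log trapezoidal rule.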

Rattus norvegicus [4] = assay: Elimination half life in Sprague-Dawley rat assessed as tenofovir level at 100 mg/kg, po administered daily for 7 days measured on day 1; format: ADME, organism-based; set-up: dose 100 mg/kg, route oral; conditions: in vivo, 168 h; how it was run: as §3
Rattus norvegicus [5] = assay: AUC (0 to infinity) in Sprague-Dawley rat assessed as tenofovir level at 100 mg/kg, po administered daily for 7 days measured on day 1; format: ADME, organism-based, Plasma; set-up: time infinity, dose 100 mg/kg, route oral; conditions: in vivo, 168 h; how it was run: as §3
Rattus norvegicus [6] = assay: Elimination half life in Sprague-Dawley rat assessed as tenofovir level at 30 mg/kg, po administered daily for 7 days measured on day 7; format: ADME, organism-based; set-up: dose 30 mg/kg, route oral; conditions: in vivo, 168 h; how it was run: as §3
[7] = Selectivity index, ratio of CC50 for human MT2 cells to EC50 for HIV1 LAI; format: toxicity, cell-based; conditions: read-out: Ratio CC50/EC50
[8] = system: Human immunodeficiency virus 1; assay: Antiviral activity against HIV1 LAI in human MT2 cells assessed as inhibition of p24 antigen production by ELISA; format: functional, organism-based; conditions: Human immunodeficiency virus 1, LAI
How it was run: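 MT-2 cells in RPMI 1640 with 10% FBS and 10 mM HEPES, infected with HIV-1 LAI at MOI 0.001 TCID50/cell. Incubated with threefold serial dilutions, three wells per dilution. EC50 taken as the concentration inhibiting p24 antigen production by 50%.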

[9] = system: Human immunodeficiency virus 1; assay: Antiviral activity against HIV1 clade B HT/92/599 isolate in human PBMC assessed as reduction in reverse transcriptase; format: functional, organism-based; conditions: Human immunodeficiency virus 1, clade B; how it was run: as §1
Rattus norvegicus [10] = assay: Elimination half life in Sprague-Dawley rat assessed as tenofovir level at 10 mg/kg, po administered daily for 7 days measured on day 7; format: ADME, organism-based; set-up: dose 10 mg/kg, route oral; conditions: in vivo, 168 h; how it was run: as §3
Rattus norvegicus [11] = assay: AUC (0 to infinity) in Sprague-Dawley rat assessed as tenofovir level at 100 mg/kg, po administered daily for 7 days measured on day 7; format: ADME, organism-based, Plasma; set-up: time infinity, dose 100 mg/kg, route oral; conditions: in vivo, 168 h; how it was run: as §3
[12] = Cytotoxicity against human PBMC by XTT assay; format: cell-based; how it was run: as §1
Rattus norvegicus [13] = assay: Tmax in Sprague-Dawley rat assessed as tenofovir level at 30 mg/kg, po administered daily for 7 days measured on day 1; format: ADME, organism-based; set-up: dose 30 mg/kg, route oral; conditions: in vivo, 168 h; how it was run: as §3
Rattus norvegicus [14] = assay: AUC (0 to infinity) in Sprague-Dawley rat assessed as tenofovir level at 10 mg/kg, po administered daily for 7 days measured on day 7; format: ADME, organism-based, Plasma; set-up: time infinity, dose 10 mg/kg, route oral; conditions: in vivo, 168 h; how it was run: as §3
[15] = Selectivity index, ratio of CC50 for human HepG2 cells to EC50 for HBV
Rattus norvegicus [16] = assay: Elimination half life in Sprague-Dawley rat assessed as tenofovir level at 30 mg/kg, po administered daily for 7 days measured on day 1; format: ADME, organism-based; set-up: dose 30 mg/kg, route oral; conditions: in vivo, 168 h; how it was run: as §3
Rattus norvegicus [17] = assay: AUC (0 to infinity) in Sprague-Dawley rat assessed as tenofovir level at 30 mg/kg, po administered daily for 7 days measured on day 7; format: ADME, organism-based, Plasma; set-up: time infinity, dose 30 mg/kg, route oral; conditions: in vivo, 168 h; how it was run: as §3
Hepatitis B virus [18] = assay: Antiviral activity against HBV in human HepG2(2.2.15) cells assessed as viral DNA levels treated for 9 days measured after 24 hrs; format: functional, organism-based
How it was run: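 Confluent 2.2.15 cells in RPMI 1640 with 2% FBS, given nine consecutive daily doses with daily medium change (six cultures per concentration on two replicate plates). HBV DNA quantified by blot hybridization 24 h after the last treatment.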

Rattus norvegicus [19] = assay: Tmax in Sprague-Dawley rat assessed as tenofovir level at 30 mg/kg, po administered daily for 7 days measured on day 7; format: ADME, organism-based; set-up: dose 30 mg/kg, route oral; conditions: in vivo, 168 h; how it was run: as §3
Hepatitis B virus [20] = assay: Antiviral activity against HBV in human HepAD38 cells assessed as intracellular viral DNA levels treated for 3 days measured on day 6 […] by RT-PCR; format: functional, organism-based
How it was run: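 HepAD38 cells seeded at 5 x 10^5/well, grown 2-3 days with 0.3 µg/ml tetracycline, then induced by PBS wash and tetracycline/G418-free medium with or without compound at 37°C, 5% CO2. Medium changed after 3 days. Intracellular HBV DNA measured on day 6 postinduction by TaqMan real-time PCR against a plasmid standard curve, given as % of mock.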

Rattus norvegicus [21] = assay: Elimination half life in Sprague-Dawley rat assessed as tenofovir level at 100 mg/kg, po administered daily for 7 days measured on day 7; format: ADME, organism-based; set-up: dose 100 mg/kg, route oral; conditions: in vivo, 168 h; how it was run: as §3
Rattus norvegicus [22] = assay: Tmax in Sprague-Dawley rat assessed as tenofovir level at 10 mg/kg, po administered daily for 7 days measured on day 1; format: ADME, organism-based; set-up: dose 10 mg/kg, route oral; conditions: in vivo, 168 h; how it was run: as §3
Rattus norvegicus [23] = assay: Tmax in Sprague-Dawley rat assessed as tenofovir level at 10 mg/kg, po administered daily for 7 days measured on day 7; format: ADME, organism-based; set-up: dose 10 mg/kg, route oral; conditions: in vivo, 168 h; how it was run: as §3
Rattus norvegicus [24] = assay: Tmax in Sprague-Dawley rat assessed as tenofovir level at 100 mg/kg, po administered daily for 7 days measured on day 1; format: ADME, organism-based; set-up: dose 100 mg/kg, route oral; conditions: in vivo, 168 h; how it was run: as §3
[25] = Selectivity index, ratio of CC50 for human HepG2(2.2.15) cells to EC50 for HBV
[26] = Cytotoxicity against human HepG2 cells by MTS assay; format: cell-based; conditions: human, HepG2 cells
How it was run: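 Exponentially growing HepG2 cells (parent hepatoma line); cytostatic effect measured by MTS method.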

Rattus norvegicus [27] = assay: AUC (0 to infinity) in Sprague-Dawley rat assessed as tenofovir level at 10 mg/kg, po administered daily for 7 days measured on day 1; format: ADME, organism-based, Plasma; set-up: time infinity, dose 10 mg/kg, route oral; conditions: in vivo, 168 h; how it was run: as §3
[28] = Cytotoxicity against human MT2 cells; format: cell-based
How it was run: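 MT-2 cells in RPMI 1640 with 10% FBS and 10 mM HEPES, exposed to threefold serial drug dilutions. CC50 calculated from cell counts and viability.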

Rattus norvegicus [29] = assay: Elimination half life in Sprague-Dawley rat assessed as tenofovir level at 10 mg/kg, po administered daily for 7 days measured on day 1; format: ADME, organism-based; set-up: dose 10 mg/kg, route oral; conditions: in vivo, 168 h; how it was run: as §2
[30] = Cytotoxicity against human HepG2(2.2.15) cells after 24 hrs by neutral red uptake assay; format: cell-based; conditions: human, HepG2 2.2.15 cells
How it was run: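 Confluent 2.2.15 cells given nine daily treatments. Neutral red uptake read by absorbance of internalized dye 24 h after the last treatment, three cultures per concentration.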

## C[C@H](Cn1cnc2c(N)ncnc21)OCP(=O)(O)O [TENOFOVIR ANHYDROUS]
[1]
  Ratio CC50/EC50: 396
Rattus norvegicus [2]
  AUC: 1808.1 ng·h/mL
Rattus norvegicus [3]
  Tmax: 12 h
Rattus norvegicus [4]
  beta t1/2: 7.2 h
Rattus norvegicus [5]
  AUC: 3639.5 ng·h/mL
Rattus norvegicus [6]
  beta t1/2: 7.6 h
[7]
  selectivity ratio: > 154
[8]
  pEC50: 6.19
[9]
  pEC50: 5.49
Rattus norvegicus [10]
  beta t1/2: 9.2 h
Rattus norvegicus [11]
  AUC: 7373.4 ng·h/mL
[12]
  CC50: 1270 µM
Rattus norvegicus [13]
  Tmax: 4 h
Rattus norvegicus [14]
  AUC: 1226.9 ng·h/mL
[15]
  Ratio CC50/EC50: >133
Rattus norvegicus [16]
  beta t1/2: 10.1 h
Rattus norvegicus [17]
  AUC: 2790.5 ng·h/mL
Hepatitis B virus [18]
  pEC50: 5.14
Rattus norvegicus [19]
  Tmax: 4 h
Hepatitis B virus [20]
  pEC50: 5.65
Rattus norvegicus [21]
  beta t1/2: 9 h
Rattus norvegicus [22]
  Tmax: 2 h
Rattus norvegicus [23]
  Tmax: 2.4 h
Rattus norvegicus [24]
  Tmax: 12 h
[25]
  Ratio CC50/EC50: >41.7
[26]
  CC50: > 100 µM
Rattus norvegicus [27]
  AUC: 775.2 ng·h/mL
[28]
  CC50: > 100 µM
Rattus norvegicus [29]
  beta t1/2: 10.9 h
[30]
  CC50 at 24 h: > 300 µM
